This note sets out measurements from the RNAGym collection of RNA variant scans (doi:10.1126/science.aae0568).

Variants at the floor of the assay were thinned out.

B1: tRNA (parent)
chain: GUUCCGUUGGCGUAAUGGUAACGCGUCUCCCUCCUAAGGAGAAGACUGCGGGUUCGAGUCCCGUACGGAACG

In the data set the parent is B1. Nature of the data set: yeast fitness relative to wild type (ratio to wild type); higher = fitter; tRNA-Arg(CCU), competitive growth, 37 C, YPD. In outline:
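Changes in genotype frequencies gave Darwinian fitness relative to wild type. Frequencies were read by 100-nucleotide paired-end sequencing of gene amplicons before and after pooled Saccharomyces cerevisiae strains, carrying tRNA-Arg(CCU) gene variants at the native locus, were competed in YPD at 37°C for 24 hours in six replicates. A genotype was kept only with ≥ 100 starting reads, and estimates < 0.5 were set to 0.5.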
Take GUUCCGUUGGCGUAAUGGUAACGCGUGUCCCUCCUAAGGAGUAGACUGUGGGUUCGAGUCCCGUACGGAACG [C27G A42U C49U]: the yeast fitness stood at 0.58.
In the case of GUUCCGUUGGCGUAAUGGUAACGCGUGUCCCUCCUAAGGAGAAGUCUGCGGGUUAAAGUCCCGUACGGAACG [C27G A45U C55A G56A] it was no more than 0.5.
In the case of GUUCCGUUGGCGUAAUGGUAACGCGUGUCCUUCCUAAGGAGAAGACUGCGGGUUCGAGUACCGUACGGAACG [C27G C31U C60A] it was 0.602; in that of GUUCCGUUGGCGUAAUGGUAACGCGUGUCCCUCCUAAGGAGAAGACUGCGGGUUCGAGUCCCGUACGGCACG [C27G A69C], 0.654.
To GUUCCGUUGGCGUAAUGGUAACGCGUGUCCCUCCUAAGGAGAAGACUGCGGGUUCGAGUCCCGUACGGGACG [C27G A69G] belongs 0.652.
Turning to GUUCCGUUGGCGUAAUGGUAACGCGUGUCGUUCCUAAGGAGAAGACUGCGGGUCCGAGUCCCGUACGGAACG [C27G C30G C31U U54C], the yeast fitness was no more than 0.5.
In the case of GUUCCGUUGGCGUAAUGGUAACGCGUGUCGCUCCUAAGGAGAAGACUGCGGGUUCGAGUCCCGGACGGAACG [C27G C30G U64G] it was no more than 0.5; in that of GUUCCGUUGGCGUAAUGGUAACGCGUGUCCAUCCUAAGGAGAAGACUGCGGGUUCGAGUCCCGUACGGACCG [C27G C31A A70C], 0.539; in that of GUUCCGUUGGCGUAAUGGUAACGCGUGUCCCUCCUAAGGAGAAGGCUGCGGGUUCGAGUCCCGUACGGAACG [C27G A45G], 0.722.
In the case of GUUCCGUUGGCGUAAUGGUAACGCGUGUCCAUCCUAAGGAGAAGACUGCGGGUUCGAGUGCCGUACGGAACG [C27G C31A C60G], the yeast fitness is no more than 0.5.
For GUUCCGUUGGCGUAAUGGUAACGCGUGUCCAUGCUAAGGAGAAGACUGUGGGUUCGACUCCCGUACGGAACG [C27G C31A C33G C49U G58C], the yeast fitness is no more than 0.5.
With GUUCCGUUGGCGUAAUGGUAACGCGUGUCCCUCCUAAGGAGACGACUGCGGGUUCGAGUCCCGUAAGGAACG [C27G A43C C66A], the yeast fitness was no more than 0.5.
For the variant GUUCCGUUGGCGUAAUGGUAACGCGUGUACCUCCUAAGGAGAAGACUGCGGCUUCGAGUCCCGUACGGAACG [C27G C29A G52C], the yeast fitness was no more than 0.5.
In the case of GUUCCGUUGGCGUAAUGGUAACGCGUGUCCCUCCUAAGGAGAUGACUGCGGGUUCGGGUCCCGUACGGAACG [C27G A43U A57G] it was no more than 0.5; in that of GUUCCGUUGGCGUAAUGGUAACGCGUGUCUCUCCUAAGGAGUAGACUGCGGGUUCGAGUCCCGUACGGAACG [C27G C30U A42U], 0.651; in that of GUUCCGUUGGCGUAAUGGUAACGCGUGUCCCUCCUAAGGAGACGAUUGCGGGUUCGAGUUCCGUACGGAACG [C27G A43C C46U C60U], 0.748.
For GUUCCGUUGGCGUAAUGGUAACGCGUGUCCCUCCUAAGGAGAUGACUGCGGGUUCGAGGCCCGUACGCAACG [C27G A43U U59G G68C], the yeast fitness is no more than 0.5.
For GUUCCGUUGGCGUAAUGGUAACGCGUGUCUCUCCUAACGAGAAGACUGCGGGUUCGAAUCCCGUACGGAACG [C27G C30U G38C G58A], the yeast fitness was 0.679.
To GUUCCGUUGGCGUAAUGGUAACGCGUGUACCUCCUAAGGAGAAGACUGCGGGUUCGAGUCCUGUACGGAACG [C27G C29A C62U] belongs 0.647.
Consider GUUCCGUUGGCGUAAUGGUAACGCGUGUCCGUCCUAAGGAGAAGACUGCGGGUGCGAGUCCCGUACGGACCG [C27G C31G U54G A70C], for which the yeast fitness was no more than 0.5.
As to GUUCCGUUGGCGUAAUGGUAACGCGUGUCCCUCCUAAGGAGAAGACUGCGGGUUCGAGUCCCGUACGGAGCG [C27G A70G], the yeast fitness came out at 0.718.
In the case of GUUCCGUUGGCGUAAUGGUAACGCGUGUCCCUCCUAAGGAGUAGACUGCGGAUUCGAGUCCCGUACGGAACG [C27G A42U G52A], the yeast fitness was no more than 0.5.
As for GUUCCGUUGGCGUAAUGGUAACGCGUGUCCCUCCUAAGGAGAAGACUGCGGGUUCGCGACCGGUACGAAACG [C27G A57C U59A C62G G68A], the yeast fitness was 0.532.
In the case of GUUCCGUUGGCGUAAUGGUAACGCGUGUCCCUCCUAAGGAGAAGACUGCGGGUUCGUGCCCCGUACGGAACG [C27G A57U U59C] it was 0.508; in that of GUUCCGUUGGCGUAAUGGUAACGCGUGUGCCUCCUAAGGAGAAGAAUGCGGGUUCGAGUCCCGUGUGGAACG [C27G C29G C46A A65G C66U], no more than 0.5.
For the variant GUUCCGUUGGCGUAAUGGUAACGCGUGUCCCUCCUAAGGAGAGGACGGCGGGUUCGAGUCCCGUACGGAGCG [C27G A43G U47G A70G], the yeast fitness was no more than 0.5.
For the variant GUUCCGUUGGCGUAAUGGUAACGCGUGUCCUUCCUAAGGAGAAGACUGCGGGCUCGAGUCCCGUAAGGAACG [C27G C31U U53C C66A], the yeast fitness was no more than 0.5.
As to GUUCCGUUGGCGUAAUGGUAACGCGUGUCCCUCCUAAGGAGACGACUGCGGGUUCGAGUCCUGUACGGAACG [C27G A43C C62U], the yeast fitness was determined as 0.599.
In the case of GUUCCGUUGGCGUAAUGGUAACGCGUGUCCCUCCUAAGGAGACGACUGCGGGUUCGAGUCCCGUACGGAACG [C27G A43C], the yeast fitness stood at 0.611.
In the case of GUUCCGUUGGCGUAAUGGUAACGCGUGUCCCUCCUAAGGAGAAGACUGCGGGUUCGCGUCCUGUACGGAACG [C27G A57C C62U], the yeast fitness was 0.511.
For GUUCCGUUGGCGUAAUGGUAACGCGUGUCCGUCCUAAGGAGAAGACUGCGGGUUCGAGACCCGUACGGAACG [C27G C31G U59A], the yeast fitness was no more than 0.5.
GUUCCGUUGGCGUAAUGGUAACGCGUGUCCGUCCUAAGGAGAAGACUGCGGGUUCGAGCCCCGUACGGAACG [C27G C31G U59C]: the yeast fitness came to 0.604.
In the case of GUUCCGUUGGCGUAAUGGUAACGCGUGUCCUUCCUAAGGAGAAGACUGGGGGUUCGACUCCCGUACGGAACG [C27G C31U C49G G58C] it was no more than 0.5; in that of GUUCCGUUGGCGUAAUGGUAACGCGUGUCCUUCCUAAGGAGAAGACUGCGGGUUCGAGUCCCGUUCGGAUCG [C27G C31U A65U A70U], no more than 0.5.
For the variant GUUCCGUUGGCGUAAUGGUAACGCGUGUUCCUCCUAAGGAGAAGACUGCGGGUUCGAGUCCCGUACGGAACG [C27G C29U], the yeast fitness amounted to 0.578.
In the case of GUUCCGUUGGCGUAAUGGUAACGCGUGUACCUCCUAAGGAGAUGACUGCGGGUUCGAGUCCCGUACGGAACG [C27G C29A A43U], the yeast fitness is no more than 0.5.
Consider GUUCCGUUGGCGUAAUGGUAACGCGUGUCCAUCCUAAGGAGAAGACUGCGGGUUCGACUCCCGUACGGAACG [C27G C31A G58C], for which the yeast fitness is no more than 0.5.
Consider GUUCCGUUGGCGUAAUGGUAACGCGUGUCCCUCCUAAGGAGAUGACUGCGGGUUGGAGUCCCGUACGGAACG [C27G A43U C55G], for which the yeast fitness was no more than 0.5.
